PubChem BioAssay
The source made the active and inactive calls.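 Rule for the calls, unless noted: active = fluorescence slope after compound addition differing from the mean of all tested samples at 99.7% confidence, mostly higher but some lower; inactive = the rest.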

Assays:
[1] = inhibitors of TNFa-induced NFkB p65 translocation, primary screen, imaging, HUVEC, MLSMR starter and 10KST1 sets (AID 438;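 active = inhibition above 20% together with a positive visual image hit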;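 note: compound added about 3h40 before a 20 min TNFalpha stimulation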;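 for inhibition: signal is the nuclear over cytoplasmic p65 intensity ratio per well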); settings: HUVEC TNFa-induced p65 nuclear translocation; cell count: measured here: nuclei count (cytotoxicity indicator), at 2.08 µM; inhibition: at 2 µM, stronger effect = higher value, 0% TNFa-plus-vehicle, 100% no-TNFa wells
[2] = reduction of polyQ htt aggregates in cells – imaging, exon1htt(103Q)mCFP cells, high-content imaging, primary screen (AID 483;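 active = visual image review flags a hit and inhibition of aggregation exceeds 20%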;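 note: compound exposure lasted 3 days before fixation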;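 for nuclei count: percent of the per-plate median nuclei count of sample wells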); settings: exon1htt(103Q)mCFP cell line, aggregate imaging, at 2 µM; inhibition of aggregation: stronger effect = higher value; nuclei count: measured here: cell count, toxicity
[3] = endothelial E-selectin expression blockers – imaging, HUVEC, immunofluorescence, MLSMR starter and 10KST1 sets, primary screen (AID 487;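 active = visually confirmed hit in the image check and inhibition above 20%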;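 for inhibition: signal is fraction of cell area covered by stained E-selectin grains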;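 for nuclei count: 100% = median nuclei count of all wells on the same plate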); settings: HUVEC TNFalpha-induced E-selectin immunofluorescence imaging, at 2 µM; inhibition: stronger effect = higher value; nuclei count: measured here: cell number, toxicity
[4] = biological target: Voltage-gated potassium channel subunit beta-2 (Rattus norvegicus) (UniProt P62483); assay: inhibitors of rat Kvbeta2 reductase activity – biochemical, NADPH fluorescence, primary screen (AID 622;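 active = fluorescence slope higher than the sample average by over 3 SD, cut at about -0.22 in these data, passing the limit was not always enough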;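 note: slope of raw intensity against log time taken from 70 to 1610 s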); settings: recombinant KvBeta, 4-cyanobenzaldehyde reduction, at 10 µM, stronger effect = higher value
Chain of Voltage-gated potassium channel subunit beta-2 (Rattus norvegicus) (P62483 whole entry, looked up): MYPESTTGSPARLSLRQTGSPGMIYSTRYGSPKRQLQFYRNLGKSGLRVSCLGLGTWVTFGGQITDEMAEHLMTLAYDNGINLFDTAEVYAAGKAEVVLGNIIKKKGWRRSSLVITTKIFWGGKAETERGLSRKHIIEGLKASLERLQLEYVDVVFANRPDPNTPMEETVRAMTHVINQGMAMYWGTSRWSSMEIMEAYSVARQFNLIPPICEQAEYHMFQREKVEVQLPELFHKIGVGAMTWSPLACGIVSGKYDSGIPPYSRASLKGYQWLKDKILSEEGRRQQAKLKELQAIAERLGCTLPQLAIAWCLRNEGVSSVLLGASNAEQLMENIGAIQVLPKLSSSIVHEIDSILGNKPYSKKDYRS

[5] = biological target: Voltage-gated potassium channel subunit beta-2 (Rattus norvegicus) (UniProt P62483); assay: enhancers of rat Kvbeta2 NADPH turnover – biochemical, NADPH fluorescence, primary screen (AID 623;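 active = NADPH fluorescence slope more negative than the mean of all samples by about 3 SD, 99.7% confidence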;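 note: fluorescence intensity change per second fitted from 20 to 320 s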); settings: Recombinant KvBeta, NADPH fluorescence decrease slope, 10 min; at 10 µM; stronger effect = lower value
[6] = biological target: Muscarinic acetylcholine receptor M4 (Homo sapiens) (UniProt P08173); assay: M4-linked GIRK flux change, two-sided – cell-based, HEK293 M4/GIRK, thallium flux, BTC-AM, M4 allosteric agonist project, primary screen (AID 625); settings: at 10 µM, actives lie on both sides;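 note: thallium influx through GIRK channels coupled to M4 in HEK293 cells with BTC-AM dye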
Chain of Muscarinic acetylcholine receptor M4 (Homo sapiens) (P08173 whole entry, looked up): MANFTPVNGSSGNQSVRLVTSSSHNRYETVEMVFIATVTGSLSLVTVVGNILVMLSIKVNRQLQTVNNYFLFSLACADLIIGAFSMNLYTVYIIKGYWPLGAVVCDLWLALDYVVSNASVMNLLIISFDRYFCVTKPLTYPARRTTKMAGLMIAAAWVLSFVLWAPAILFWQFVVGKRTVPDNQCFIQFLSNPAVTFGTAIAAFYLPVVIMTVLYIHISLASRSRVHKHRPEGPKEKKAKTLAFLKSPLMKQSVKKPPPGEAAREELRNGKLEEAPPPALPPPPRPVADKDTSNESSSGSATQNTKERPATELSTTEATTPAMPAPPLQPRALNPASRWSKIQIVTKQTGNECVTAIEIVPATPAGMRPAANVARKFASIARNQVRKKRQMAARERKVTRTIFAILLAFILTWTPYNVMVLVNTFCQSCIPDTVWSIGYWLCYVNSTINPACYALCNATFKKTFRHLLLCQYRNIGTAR
Method in brief: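 System: HEK293 cells with M4 receptor and GIRK channels | Incubation: Cells overnight at 37 °C, BTC-AM loading 1 h, reads 2 min total | Technique: Kinetic BTC-AM fluorescence sampled at 1 Hz, 10 s pre-addition baseline | Measure: Post-addition slope, 15–24 s, of baseline-normalized fluorescence | Control set: Carbachol positive, DMSO negative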

[7] = blockers of RIG-like receptor reporter activation – cell-based, Sendai virus stimulus, luciferase, 10K MLSCN set, TLR/RLR signaling modifier project, primary screen (AID 602276;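 active = inhibition at or above 50% at 10 µM; inactive = inhibition below 50%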;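 note: firefly luciferase from ISG56 promoter only with Renilla not read in this screen; 0% = Sendai virus plus DMSO and 100% = medium plus DMSO without virus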); settings: HEK293 RL24 IRF3 luciferase reporter, at 10 µM, stronger effect = higher value
[8] = TLR3 IRF3 reporter activation blockers – cell-based, poly I:C stimulus, luciferase, 10K MLSCN set, primary screen (AID 602277;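 active = inhibition of the reporter signal at or above 50%; inactive = inhibition below 50%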); settings: HEK293-TLR3 RL24 IRF3 luciferase reporter, at 10 µM, stronger effect = higher value

SMILES	cell count [1]	inhibition [1]	inhibition of aggregation [2]	nuclei count [2] [%]	inhibition [3]	nuclei count [3] [%]	fluorescence slope [4]	NADPH fluorescence slope [5]	fluorescence slope [6]	inhibition [7]	inhibition [8]
O=C(Nc1ccc(CN2CCOCC2)cc1)c1cc2ccccc2oc1=O	426	3.6% (inactive)	-12.6% (inactive)	118	-218% (inactive)	146	-0.53 (inactive)	-7.9e-05 (inactive)	0.00463 (inactive)	0.662% (inactive)	29.5% (inactive)
Cn1c(-c2ccccc2)c(CCO)c2ccccc21	578	13.7% (inactive)	-2.6% (inactive)	88.3	-60.6% (inactive)	152	-0.559 (inactive)	-3.6e-05 (inactive)	0.00569 (inactive)	6.84% (inactive)	6.66% (inactive)
O=C(NCc1cccnc1)c1cn(CCc2ccccc2)nn1	569	-0.4% (inactive)	-18.3% (inactive)	98.8	-48.9% (inactive)	110	-0.31 (inactive)	-2.1e-05 (inactive)	0.0065 (inactive)	10.9% (inactive)	16.6% (inactive)
CCOc1ccccc1C(=O)NCCC(=O)O	326	-5.1% (inactive)	-42.8% (inactive)	91.6	16% (inactive)	118	-0.505 (inactive)	-0.00026 (inactive)	0.00473 (inactive)	-1.19% (inactive)	-5.47% (inactive)
COc1ccccc1OCc1ccc(C(=O)NC(C)(C)C)o1	735	-5.5% (inactive)	0.6% (inactive)	62.4	-20.5% (inactive)	112	-0.601 (inactive)	5.2e-05 (inactive)	0.00541 (inactive)	-16.1% (inactive)	-22.5% (inactive)
O=C(NCCCN1CCN(CCCNC(=O)c2ccc(F)cc2)CC1)c1ccc(F)cc1	364	-1.1% (inactive)	-1.8% (inactive)	109	4.2% (inactive)	102	-0.528 (inactive)	1.1e-05 (inactive)	0.00616 (inactive)	14.8% (inactive)	23.9% (inactive)
NC(=O)CSc1nnc(-c2ccc(O)cc2)n1Cc1ccco1	371	-0.2% (inactive)	18.6% (inactive)	98.1	-112% (inactive)	93.2	-0.531 (inactive)	-4.4e-05 (inactive)	0.00558 (inactive)	11.3% (inactive)	19.8% (inactive)
Cn1nc(C(=O)Nc2cccc(C(F)(F)F)c2)ccc1=O	357	9.9% (inactive)	-1.2% (inactive)	100	-46.7% (inactive)	104	-0.576 (inactive)	4e-05 (inactive)	0.00652 (inactive)	5.35% (inactive)	-5.97% (inactive)
O=C(Cc1c[nH]c2ccccc12)N1CCc2ccccc21	236	2.1% (inactive)	6.4% (inactive)	90	-28.8% (inactive)	93.8	-0.582 (inactive)	-1e-05 (inactive)	0.00443 (inactive)	-4.15% (inactive)	-44.5% (inactive)
COCCn1c(=NC(=O)CSC(C)=O)sc2cc(F)ccc21	426	-6.2% (inactive)	33.6% (inactive)	93.7	-22% (inactive)	106	-0.379 (inactive)	4.1e-05 (inactive)	0.00556 (inactive)	13.7% (inactive)	22.7% (inactive)
CC(=O)Nc1ccc(N2CCN(Cc3ccccc3F)CC2)cc1	452	19.4% (inactive)	12.1% (inactive)	102	34.5% (inactive)	120	-0.579 (inactive)	-3.8e-05 (inactive)	0.0111 (inactive)	8.54% (inactive)	19% (inactive)
Nc1sccc1C(=O)c1ccccc1	339	-5.4% (inactive)	5.8% (inactive)	110	-45.7% (inactive)	129	-0.563 (inactive)	7.1e-06 (inactive)	0.00467 (inactive)	-12.1% (inactive)	-9.56% (inactive)
CCOc1ccc(Cl)cc1S(=O)(=O)N1CCCC1	208	1.4% (inactive)	0.2% (inactive)	101	-46.5% (inactive)	122	-0.453 (inactive)	2.4e-05 (inactive)	0.00537 (inactive)	17% (inactive)	15.8% (inactive)
COc1cccc(Nc2nc(=O)[nH]nc2C)c1	372	-0.7% (inactive)	-14.2% (inactive)	106	-23.9% (inactive)	103	-0.572 (inactive)	-4.1e-05 (inactive)	0.00575 (inactive)	16.9% (inactive)	22.7% (inactive)
CCOc1nc2ccccc2nc1NS(=O)(=O)c1ccccc1	769	-4.2% (inactive)	6.9% (inactive)	126	-10% (inactive)	132	-0.462 (inactive)	-0.000234 (inactive)	0.00417 (inactive)	15.8% (inactive)	20% (inactive)
O=C(O)c1cccc(CN2C(=O)SC(Nc3ccccc3)C2=O)c1 (stereo not drawn)	510	3.6% (inactive)	5.6% (inactive)	108	39.4% (inactive)	108	-0.405 (inactive)	6.9e-06 (inactive)	0.00521 (inactive)	8.76% (inactive)	18.9% (inactive)
CN1CCN(C(=O)CCC(=O)c2ccc(F)cc2)CC1	478	3.9% (inactive)	-7.4% (inactive)	122	-2.6% (inactive)	97.1	-0.444 (inactive)	5.6e-05 (inactive)	0.00581 (inactive)	5.42% (inactive)	11.9% (inactive)
Cc1ccc(NC(=O)CS(=O)CC(=O)NCC2CCCO2)cc1 (stereo not drawn)	515	7.1% (inactive)	17.5% (inactive)	100	-38.7% (inactive)	117	-0.309 (inactive)	1.2e-05 (inactive)	0.00727 (inactive)	-20.7% (inactive)	-6.01% (inactive)
COc1ccc2nc(NC(=O)CSc3nnc(-c4ccoc4C)n3C)sc2c1	392	9.9% (inactive)	-2.4% (inactive)	97.8	-28.8% (inactive)	104	-0.563 (inactive)	-2.5e-05 (inactive)	0.00441 (inactive)	-11.5% (inactive)	-48.5% (inactive)
CC(C)[C@H](NC(=O)[C@@H]1CSCN1C(=O)OC(C)(C)C)C(=O)NCC1CCC(C(=O)O)CC1 (stereo partly drawn)	341	8.6% (inactive)	11.9% (inactive)	92.5	17.3% (inactive)	84.4	-0.579 (inactive)	1.8e-05 (inactive)	0.00513 (inactive)	25.1% (inactive)	22.7% (inactive)
O=C1CC(c2ccccc2)CC(O)=C1C=NCCCN1CCOCC1 (stereo not drawn)	307	3.9% (inactive)	22.3% (inactive)	88.8	49.8% (inactive)	69.3	-0.466 (inactive)	-4e-06 (inactive)	0.00557 (inactive)	7.43% (inactive)	9.1% (inactive)
CC(C)(C)C1CCc2c(sc3c2C(=O)NC(c2ccco2)N3)C1 (stereo not drawn)	639	-34.8% (inactive)	14.3% (inactive)	125	15.7% (inactive)	97	-0.506 (inactive)	2.4e-05 (inactive)	0.00491 (inactive)	-39.4% (inactive)	-133% (inactive)
CCCC1C(C#N)=C(N)Oc2n[nH]c(C(C)(C)C)c21 (stereo not drawn)	330	-6.9% (inactive)	-30.2% (inactive)	102	26.6% (inactive)	115	-0.571 (inactive)	-3.1e-05 (inactive)	0.00609 (inactive)	13.9% (inactive)	21.8% (inactive)
COc1ccc(-n2nnc3c(=O)n(C/C=C/c4ccccc4)cnc32)cc1	585	-6.7% (inactive)	-19% (inactive)	102	-31.4% (inactive)	115	-0.218 (inactive)	-1.5e-05 (inactive)	0.00695 (inactive)	12.8% (inactive)	7.09% (inactive)
CN(C)/C=C(\C#N)c1nc2ccccc2[nH]1	468	11.9% (inactive)	-17.2% (inactive)	67.1	-7.3% (inactive)	112	-0.532 (inactive)	-3.9e-05 (inactive)	0.00457 (inactive)	-21.4% (inactive)	-44.6% (inactive)
O=S(=O)(c1ccc(OCC(O)CN2CCC(Cc3ccccc3)CC2)cc1)N1CCOCC1 (stereo not drawn)	730	4.8% (inactive)	-9.9% (inactive)	120	-22.7% (inactive)	116	-0.46 (inactive)	-4e-06 (inactive)	0.00575 (inactive)	-3.87% (inactive)	3.35% (inactive)
COc1ccc(Br)cc1S(=O)(=O)N1CCOCC1	336	5% (inactive)	-25.8% (inactive)	119	-6.1% (inactive)	113	-0.462 (inactive)	-3.5e-05 (inactive)	0.00557 (inactive)	17.4% (inactive)	16.5% (inactive)
CCC(Sc1ccc2nnc(-c3ccc(F)cc3)n2n1)C(=O)OC (stereo not drawn)	562	-16.6% (inactive)	25.1% (inactive)	117	-73.4% (inactive)	117	-0.185 (inactive)	-7e-06 (inactive)	0.00751 (inactive)	17.3% (inactive)	19.1% (inactive)
